# Publication PMC2819655 (Bioorganic & medicinal chemistry, 2009)
# Residue numbers refer to the chain shown, from its start.
# Tests used:
# [1] = target: T1, 26S proteasome in MDA-MB-231 cell extract (Homo sapiens, UniProt P28074); assay: Proteasomal chymotrypsin-like activity in MDA-MB-231 cell extract; assay type: biochemical; conditions: for inhibition of proteasomal activity: MDA-MB-231 cell lysate with high COMT activity, 1-10 μM, 2 h, Fig. 3A; for change of proteasome inhibitory activity with COMT inhibitor DNC: lysate pre-treated with 10 μM DNC for 20 minutes, Fig. 3B
# T1 sequence (P28074 60-263): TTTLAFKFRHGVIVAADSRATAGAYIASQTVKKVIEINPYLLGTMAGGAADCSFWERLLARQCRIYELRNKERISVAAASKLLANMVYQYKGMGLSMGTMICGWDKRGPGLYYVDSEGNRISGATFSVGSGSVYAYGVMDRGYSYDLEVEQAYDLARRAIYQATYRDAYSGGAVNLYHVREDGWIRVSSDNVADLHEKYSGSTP
# Method in brief: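 MDA-MB-231 cell extract (5.7 μg; lysate with high COMT activity) incubated with 20 μM Suc-LLVY-AMC in 20 mM Tris–HCl pH 7.5 with test compound at various concentrations or solvent, 2 h, 37°C. Chymotrypsin-like activity was measured by fluorescence at 355/460 nm. In the COMT-blocked arm, the extract was pre-treated 20 min with 10 μM 3,5-dinitrocatechol, then co-incubated with test compound for 2 h.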
# [2] = target: T2, purified rabbit 20S proteasome (Oryctolagus cuniculus, UniProt G1T4Q9); assay: Inhibition of purified 20S proteasome chymotrypsin-like activity; assay type: biochemical; conditions: for proteasome inhibition: even at 50 μM, Fig. 2A
# T2 sequence (G1T4Q9 60-263): T1 sequence (P28074 60-263) with E197D
# Method in brief: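 Purified rabbit 20S proteasome (35 ng) incubated with 20 μM Suc-LLVY-AMC in 20 mM Tris–HCl pH 7.5, with test compound at various concentrations or solvent, for 2 h at 37°C. Chymotrypsin-like activity was read as fluorogenic substrate hydrolysis at 355 nm excitation and 460 nm emission.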
# [3] = tested on: proteasome chymotrypsin-like activity; conditions: cited from earlier work
# MDA-MB-231 cells = assay: MTT assay, cell proliferation; assay type: cell-based, human; conditions: for inhibition of cell proliferation: MDA-MB-231, 25 to 50 μM, 24 h, MTT, Fig. 4; for cell growth inhibition compared to non-acetylated precursors 5 and 7: MDA-MB-231, Fig. 4
# Method in brief: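 MDA-MB-231 cells were grown in RPMI 1640 with 10% FBS and penicillin/streptomycin at 37°C, 5% CO2. Triplicate wells were treated with test compound (25 or 50 μM) for 24 h. The medium was aspirated, then MTT (1 mg/ml) was added for 3 h at 37°C. The formazan was dissolved in DMSO and absorbance read at 540 nm.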
# cancer cell lines = conditions: a number of cancer cell lines; cited from earlier work
# [4] = tested on: proteasome in MDA-MB-231 cells; assay: Accumulation of ubiquitinated proteins, Western blotting; assay type: cell-based, human; conditions: MDA-MB-231, 50 μM, 22 hours, compared with compound 6 and Pro-EGCG (4), Fig. 6
# Method in brief: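 MDA-MB-231 cells (ATCC; RPMI 1640 with 10% FBS, penicillin/streptomycin; 37°C, 5% CO2) exposed to 50 μM test compound for 22 h. Extracted proteins were analysed by Western blot with antibodies against ubiquitinated proteins, with actin as loading reference.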
smiles,measurement,setting,value
O=C(O[C@H]1Cc2ccccc2C[C@H]1OC(=O)c1cc(O)c(O)c(O)c1)c1cc(O)c(O)c(O)c1 [compound 5],inhibition of proteasomal activity,[1],10-16%
same,change of proteasome inhibitory activity with COMT inhibitor DNC,[1],improved
"O=C(O[C@@H]1Cc2c(O)cc(O)cc2O[C@@H]1c1cc(O)c(O)c(O)c1)c1cc(O)c(O)c(O)c1 [EGCG, (-)-Epigallocatechin-3-gallate, reference compound]",inhibition of proteasomal chymotryptic activity,[2]; Fig. 2,potently inhibited
same,change of proteasome inhibitory activity with COMT inhibitor DNC,[1],improved
same,IC50,"[3]; read-out: IC50, chymotrypsin-like activity of the proteasome in vitro, in vitro",86 to 194 nM
CC(=O)Oc1cc(C(=O)O[C@H]2Cc3ccccc3C[C@H]2OC(=O)c2cc(OC(C)=O)c(OC(C)=O)c(OC(C)=O)c2)cc(OC(C)=O)c1OC(C)=O [compound 6],inhibition of cell proliferation,MDA-MB-231 cells,about 50%
same,cell growth inhibition compared to non-acetylated precursors 5 and 7,MDA-MB-231 cells,more potent
"CC(=O)Oc1cc(OC(C)=O)c2c(c1)O[C@H](c1cc(OC(C)=O)c(OC(C)=O)c(OC(C)=O)c1)[C@H](OC(=O)c1cc(OC(C)=O)c(OC(C)=O)c(OC(C)=O)c1)C2 [compound 4, peracetate of (-)-EGCG]",inhibition of cell proliferation,MDA-MB-231 cells,0 to 32%
same,activity as a proteasome inhibitor,[3],not active
same,growth inhibitory activity relative to EGCG,cancer cell lines,enhanced growth inhibitory activity
O=C(O[C@H]1Cc2ccccc2C[C@H]1OC(=O)c1cc(O)cc(O)c1)c1cc(O)cc(O)c1 [compound 7],inhibition of proteasomal activity,[1],18-51%
same,change of proteasome inhibitory activity with COMT inhibitor DNC,[1],only slightly increased
CC(=O)Oc1cc(OC(C)=O)cc(C(=O)O[C@H]2Cc3ccccc3C[C@H]2OC(=O)c2cc(OC(C)=O)cc(OC(C)=O)c2)c1 [compound 8],inhibition of cell proliferation,MDA-MB-231 cells,70-79%
same,cell growth inhibition compared to non-acetylated precursors 5 and 7,MDA-MB-231 cells,more potent
same,accumulation of ubiquitinated proteins,[4],higher levels of ubiquitinated proteins
O=C(O[C@H]1Cc2ccccc2C[C@H]1O)c1cc(O)c(O)c(O)c1 [compound 16],proteasome inhibition,[2],not active
O=C(O[C@H]1Cc2ccccc2C[C@H]1O)c1cc(O)cc(O)c1 [compound 21],proteasome inhibition,[2],not active
